Activity calls are given as the source filed them. No cut-off for these calls is given here.
How the values were obtained:
SH-SY5Y [1] = assay: Cytotoxicity against human SH-SY5Y cells assessed as cell mortality at 30 uM after 48 hrs by trypan blue exclusion assay; format: functional, cell-based
Procedure, shortened: (§1)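 Pyrrolidine series: MCF-7 in DMEM and SHSY-5Y in DMEM/F12 with 10% FBS, grown to 70% confluence. Compounds in DMSO (0.05%) were added at 10 µM for 24 h or 30 µM for 48 h, with DMSO (0.05%) vehicle controls for the same period. Mortality was derived from trypan blue counts. Data are mean ± SEM of 5-6 assays, analysed by one-way ANOVA followed by Student's t test versus vehicle.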

SH-SY5Y [2] = assay: Cytotoxicity against human SH-SY5Y cells assessed as cell mortality at 10 uM after 24 hrs by trypan blue exclusion assay; format: functional, cell-based; procedure, shortened: as §1
MCF7 [3] = assay: Cytotoxicity against human MCF7 cells assessed as cell mortality at 10 uM after 24 hrs by trypan blue exclusion assay; format: functional, cell-based; procedure, shortened: as §1
MCF7 [4] = assay: Cytotoxicity against human MCF7 cells assessed as cell mortality at 30 uM after 48 hrs by trypan blue exclusion assay relative to control; format: functional
Procedure, shortened: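 MCF-7 cells were cultured in DMEM + 10% FBS to 70% confluence. Compound was dissolved in DMSO (0.05%) and added to the medium for 48 h. Controls received 0.05% DMSO for the same period. Total cells, viable cells and mortality were calculated per compound and dose. Results are given as mean ± SEM of 5–6 assays, analysed by one-way ANOVA then Student's t test.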

MCF7 [5] = assay: Cytotoxicity against human MCF7 cells assessed as cell viability at 30 uM after 48 hrs by trypan blue staining-based assay; format: functional
Procedure, shortened: (§2)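 Indolizidinone series: MCF-7 grown in DMEM phenol red and SHSY-5Y in DMEM/F12 Ham's, each with 10% FBS, at 37 °C under 5% CO2 to 80% confluence. About 10 × 10⁶ cells were seeded, grown 24 h, then exposed 24 or 48 h to vehicle (0.05% DMSO) or increasing compound concentrations in DMSO. Viable cells were counted by trypan blue staining on a Vi-Cell-XR analyzer.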

SH-SY5Y [6] = assay: Cytotoxicity against human SH-SY5Y cells assessed as cell viability at 30 uM after 48 hrs by trypan blue staining-based assay; format: functional; procedure, shortened: as §2
MCF7 [7] = assay: Cytotoxicity against human MCF7 cells after 24 to 48 hrs by trypan blue exclusion assay; format: functional, cell-based; procedure, shortened: as §2
MCF7 [8] = assay: Cytotoxicity against human MCF7 cells assessed as increase in cellular volume at 30 uM; format: functional, cell-based; settings: TDE = time-dependent effect
Procedure, shortened: (§3)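 Cells were treated at 30 µM (0.05% DMSO vehicle controls) and examined microscopically over time, from 6 h up to 48 h. Changes scored were cell and nuclear volume, nucleolar refringency and cytoplasm vacuolization, compared with vehicle-treated cells.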

MCF7 [9] = assay: Cytotoxicity against human MCF7 cells assessed as increase in nuclear volume at 30 uM; format: functional, cell-based; settings: TDE = time-dependent effect; procedure, shortened: as §3
MCF7 [10] = assay: Cytotoxicity against human MCF7 cells assessed as nucleolar refringency at 30 uM; format: functional, cell-based; settings: TDE = time-dependent effect; procedure, shortened: as §3
SH-SY5Y [11] = assay: Cytotoxicity against human SH-SY5Y cells after 24 to 48 hrs by trypan blue exclusion assay; format: functional, cell-based; procedure, shortened: as §2
SH-SY5Y [12] = assay: Cytotoxicity against human SH-SY5Y cells assessed as change in cell morphology at 30 uM after 48 hrs; format: functional, cell-based; procedure, shortened: as §3
MCF7 [13] = assay: Cytotoxicity against human MCF7 cells assessed as cytoplasm vacuolization at 30 uM; format: functional, cell-based; settings: TDE = time-dependent effect; procedure, shortened: as §3
MCF7 [14] = assay: Cytotoxicity against human MCF7 cells assessed as change in cell morphology at 30 uM after 48 hrs; format: functional, cell-based; procedure, shortened: as §3
MCF7 [15] = assay: Cytotoxicity against human MCF7 cells assessed as cell death at 30 uM after 48 hrs by trypan blue staining-based assay relative to control; format: functional
Procedure, shortened: (§4)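 Cells grown at 37 °C, 5% CO2 to 80% confluence: MCF-7 in phenol red DMEM + 10% FBS, SH-SY5Y in DMEM/F12 Ham's + 10% FBS. About 10 × 10⁶ cells were seeded and grown 24 h, then exposed 48 h to compound in […] or to vehicle (0.05% DMSO). Viable cells were counted by trypan blue staining on an automated analyzer. Compared with vehicle.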

[16] = Cytotoxicity against human SH-SY5Y cells assessed as cell death at 30 uM after 48 hrs by trypan blue staining-based assay relative to control; format: functional; procedure, shortened: as §4

## Cn1cccc1C(=O)C[C@@H]1C[C@@H](O)CN1C(=O)Cc1ccccc1
SH-SY5Y [1]
  Activity: Active
SH-SY5Y [2]
  Activity: Active
MCF7 [3]
  Activity: Active
MCF7 [4]
  Activity: Active

## COc1ccc(C(=O)CC2C[C@@H](O)CN2C(=O)Cc2ccccc2)cc1 (stereo not given in full)
SH-SY5Y [1]
  Activity: Active
SH-SY5Y [2]
  Activity: Active
MCF7 [3]
  Activity: Active
MCF7 [4]
  Activity: Active

## O=C1C(c2ccccc2)=C(c2ccco2)C[C@H]2C[C@@H](O)CN12
MCF7 [5]
  Activity: Active

## COc1ccc(C2=C(c3ccccc3)C(=O)N3C[C@H](O)C[C@H]3C2)cc1
SH-SY5Y [6]
  Activity: Active
MCF7 [5]
  Activity: Active

## O=C1C(c2ccccc2)=C(c2ccccc2)C[C@H]2C[C@@H](O)CN12
MCF7 [5]
  Activity: Active

## O=C(C[C@H]1C[C@@H](O)CN1C(=O)Cc1ccccc1)c1ccc(-c2ccccc2)cc1
MCF7 [7]
  Activity: Dose-dependent effect
MCF7 [8]
  Activity: tde
MCF7 [9]
  Activity: tde
MCF7 [10]
  Activity: tde
MCF7 [3]
  Activity: Active
MCF7 [4]
  Activity: >=80%
SH-SY5Y [11]
  Activity: Dose-dependent effect
SH-SY5Y [12]
  Activity: Active
MCF7 [13]
  Activity: tde

## O=C1C(c2ccccc2)=C(c2ccc3ccccc3c2)C[C@H]2C[C@@H](O)CN12
MCF7 [5]
  Activity: Active

## O=C(C[C@@H]1C[C@@H](O)CN1C(=O)Cc1ccccc1)c1ccc(-c2ccccc2)cc1
MCF7 [7]
  Activity: Dose-dependent effect
MCF7 [3]
  Activity: Active
MCF7 [4]
  Activity: >=80%
SH-SY5Y [11]
  Activity: Dose-dependent effect

## O=C1C(c2ccccc2)=C(c2ccc(-c3ccccc3)cc2)C[C@H]2C[C@@H](O)CN12
SH-SY5Y [6]
  Activity: Active
MCF7 [14]
  Activity: Active
MCF7 [5]
  Activity: Active
MCF7 [15]
  Activity: 80%
[16]
  Activity: 80%
SH-SY5Y [12]
  Activity: Active

## O=C(C[C@H]1C[C@@H](O)CN1C(=O)Cc1ccccc1)c1ccco1
SH-SY5Y [1]
  Activity: Active
SH-SY5Y [2]
  Activity: Active
MCF7 [3]
  Activity: Active
MCF7 [4]
  Activity: Active

## O=C(CC1C[C@@H](O)CN1C(=O)Cc1ccccc1)c1ccco1 (stereo not given in full)
SH-SY5Y [1]
  Activity: Active
SH-SY5Y [2]
  Activity: Active
MCF7 [3]
  Activity: Active
MCF7 [4]
  Activity: Active

## O=C1C(c2ccccc2)=C(c2ccc(Br)cc2)C[C@H]2C[C@@H](O)CN12
MCF7 [5]
  Activity: Active

## O=C1C(c2ccccc2)=C(c2ccccc2)C[C@@H]2C[C@@H](O)CN12
MCF7 [5]
  Activity: Active

## Cn1cccc1C1=C(c2ccccc2)C(=O)N2C[C@H](O)C[C@@H]2C1
SH-SY5Y [6]
  Activity: Active
MCF7 [5]
  Activity: Active

## O=C1C(c2ccccc2)=C(c2ccco2)C[C@@H]2C[C@@H](O)CN12
SH-SY5Y [6]
  Activity: Active
MCF7 [5]
  Activity: Active

## O=C(CC1C[C@@H](O)CN1C(=O)Cc1ccccc1)c1ccc(Br)cc1 (stereo not given in full)
SH-SY5Y [1]
  Activity: Active
SH-SY5Y [2]
  Activity: Active
MCF7 [3]
  Activity: Active
MCF7 [4]
  Activity: Active

## COc1ccc(C2=C(c3ccccc3)C(=O)N3C[C@H](O)C[C@@H]3C2)cc1
MCF7 [5]
  Activity: Active

## O=C1C(c2ccccc2)=C(c2ccc(-c3ccccc3)cc2)C[C@@H]2C[C@@H](O)CN12
SH-SY5Y [6]
  Activity: Active
MCF7 [5]
  Activity: Active

## Cn1cccc1C(=O)CC1C[C@@H](O)CN1C(=O)Cc1ccccc1 (stereo not given in full)
SH-SY5Y [1]
  Activity: Active
SH-SY5Y [2]
  Activity: Active
MCF7 [3]
  Activity: Active
MCF7 [4]
  Activity: Active

## O=C1C(c2ccccc2)=C(c2ccc3ccccc3c2)C[C@@H]2C[C@@H](O)CN12
SH-SY5Y [6]
  Activity: Active
MCF7 [5]
  Activity: Active

## Cn1cccc1C1=C(c2ccccc2)C(=O)N2C[C@H](O)C[C@H]2C1
SH-SY5Y [6]
  Activity: Active
MCF7 [5]
  Activity: Active

## O=C(C[C@@H]1C[C@@H](O)CN1C(=O)Cc1ccccc1)c1ccco1
MCF7 [7]
  Activity: Dose-dependent effect
SH-SY5Y [11]
  Activity: Dose-dependent effect

## O=C1C(c2ccccc2)=C(c2ccc(Br)cc2)C[C@@H]2C[C@@H](O)CN12
SH-SY5Y [6]
  Activity: Active
MCF7 [5]
  Activity: Active
